Experiment [1] deals with Muscarinic acetylcholine receptor. Kind of experiment: In vitro inhibition of [3H]OXO-M binding to Muscarinic receptor from rat cortical homogenates.
Experiment [2] shares this target. Kind of experiment: In vitro inhibition of [3H]QNB binding to Muscarinic receptor from rat cortical homogenates.
Experiment [3] addresses Muscarinic acetylcholine receptor (Rattus norvegicus) (UniProt P08482+P08483+P08485+P08911+P10980). Kind of experiment: Ratio of IC50(QNB) to IC50(OXO-M) was determined. It counts as protein assay.
The target of experiment [4] is Muscarinic acetylcholine receptor. Put plainly: Compound was tested in vitro for its binding affinity to muscarinic acetylcholine receptor from rat cortical homogenates using [3H]OXO-M as radioligand. In a few lines: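 Hooded Lister rat cerebral cortex washed membranes in 50 mM Tris pH 7.7 plus 2 mM MgCl2; 2 nM [3H]oxotremorine-M; nonspecific binding with 10 μM oxotremorine; 37 °C for 30 min; filtration on filters presoaked in 0.05% polyethylenimine, scintillation counting. IC50 is the geometric mean of at least two separate experiments, seven concentrations each.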

Experiment [5] shares this target. Put plainly: Compound was tested in vitro for its binding affinity to muscarinic acetylcholine receptor from rat cortical homogenates using [3H]QNB as radioligand.

The IC50 is the concentration needed to halve the response being measured. Regarding `Cn1cnc(C2CN3CCC2CC3)n1` (centres undefined), the IC50 in experiment [1] is 3.4 µM; in experiment [2] it was 30 µM.

As to `c1nnn(C2CN3CCC2CC3)n1` (centres undefined), the IC50 in experiment [1] is 0.24 µM; in experiment [2], 16 µM.

For the molecule `O=C1CCCN1CC#CCN1CCCC1` [OXOTREMORINE], the values for the IC50 in experiment [1] and in experiment [2] were 0.017 µM and 3.3 µM, respectively.

For `Cn1nncc1C1CN2CCC1CC2` (centres undefined), the IC50 in experiment [1] is 0.93 µM; in experiment [2], 29 µM.

As to `C[N+](C)(C)CC#CCN1CCCC1=O.[I-]` [OXOTREMORINE METHIODIDE], the Ratio in experiment [3] came to 1820. Moreover, the results for the IC50 in experiment [4] and in experiment [5] were 0.013 µM and 23 µM, respectively.

Turning to `Cn1ncc(C2CN3CCC2CC3)n1` (centres undefined), the IC50 was 0.048 µM in experiment [1] and 4.5 µM in experiment [2].

Take `Cn1nnc(C2CN3CCC2CC3)n1` (centres undefined): the figures for the IC50 in experiment [1] and in experiment [2] were 0.14 µM and 5.1 µM, respectively.

Consider `c1ncn(C2CN3CCC2CC3)n1` (centres undefined), for which the Ratio in experiment [3] worked out at 65. In addition, the IC50 was 0.43 µM in experiment [4] and 28 µM in experiment [5].

In the case of `c1nnnn1C1CN2CCC1CC2` (centres undefined), the Ratio in experiment [3] was found to be 49. Also, the results for the concentration for half-maximal inhibition (IC50) in experiment [4] and in experiment [5] were 2.3 µM and 115 µM, respectively.

Turning to `Cc1ncn(C2CN3CCC2CC3)n1` (centres undefined), the IC50 in experiment [1] turned out to be 0.075 µM; in experiment [2], 4.5 µM.

As to `Cn1nnnc1C1CN2CCC1CC2` (centres undefined), the values for the IC50 in experiment [1] and in experiment [2] were 6.5 µM and 60 µM, respectively.

As for `c1nncn1C1CN2CCC1CC2` (centres undefined), the IC50 in experiment [1] worked out at 40 µM; in experiment [2] it was 165 µM.

Consider `Cn1cc(C2CN3CCC2CC3)nn1` (centres undefined), for which the IC50 came out at 4.6 µM in experiment [1] and 53 µM in experiment [2].

In the case of `Cc1cnnn1C1CN2CCC1CC2` (centres undefined), in experiment [3], the Ratio was found to be 4.9. For the same molecule, the IC50 came out at 6.7 µM in experiment [4] and 33 µM in experiment [5].

Take `Cc1cnn(C2CN3CCC2CC3)n1` (centres undefined): the values for the IC50 in experiment [1] and in experiment [2] were 0.17 µM and 1.6 µM, respectively.

Take `Cc1nnn(C2CN3CCC2CC3)n1` (centres undefined): the Ratio in experiment [3] turned out to be 92. Further, the IC50 in experiment [4] worked out at 0.03 µM; in experiment [5], 2.8 µM.

As to `Cc1cn(C2CN3CCC2CC3)nn1` (centres undefined), the IC50 in experiment [1] was 5 µM; in experiment [2], 20 µM.

The values are drawn from ChEMBL document CHEMBL1125425, “Synthesis and muscarinic activities of quinuclidin-3-yltriazole and -tetrazole derivatives” (J Med Chem, 1992).
